ChEMBL document CHEMBL2146438, “Radiolabeled cyclosaligenyl monophosphates of 5-iodo-2'-deoxyuridine, 5-iodo-3'-fluoro-2',3'-dideoxyuridine, and 3'-fluorothymidine for molecular radiotherapy of cancer: synthesis and biological evaluation” (J Med Chem, 2012)

Columns and labels:
[1] = system: OVCAR-3; experiment: Cellular uptake in human OVCAR3 cells at 16.7 +/- 1.2 kBq/mL after 3 hrs by gamma counting; type: ADME, cell-based; details: ovcar-3, 3 h
Procedure, shortened: (§1)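 Time-course uptake of resolved 125I-labelled diastereomers in LS 174T (colorectal) or OVCAR-3 (ovarian) cells at the stated radioactive concentration; cell-associated radioactivity counted at each time point; mean and std dev, n = 3 per time.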

[2] = Cellular uptake in human LS 174T cells at 13.6 +/- 0.4 kBq/mL after 3 hrs by gamma counting; type: ADME, cell-based; details: ls174t; procedure, shortened: as §1
[3] = Chemical stability of the compound in phosphate buffer at pH 7.3; type: physicochemical
[4] = Half life of the compound in phosphate buffer at pH 7.3; type: physicochemical
[5] = Cellular uptake in human U87MG cell cytoplasm incubated for 1 hr followed by compound wash out measured after 24 hrs by gamma counting; type: ADME, cell-based; details: u-87mg atcc
Procedure, shortened: (§2)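 U-87 MG cells treated 1 h with 125I-labelled diastereomers, fractionated either immediately or after 24 h in fresh nonradioactive medium; 125I counted in cytoplasm, soluble nuclear fraction and DNA.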

[6] = Cellular uptake in human U87MG cell nucleus incubated for 1 hr followed by compound wash out measured after 24 hrs by gamma counting; type: ADME, cell-based; details: u-87mg atcc; procedure, shortened: as §2
[7] = Cellular uptake in human U87MG DNA incubated for 1 hr followed by compound wash out measured after 24 hrs by gamma counting; type: ADME, cell-based; details: u-87mg atcc; procedure, shortened: as §2
[8] = Cellular uptake in human LS 174T cells by gamma counting; type: ADME, cell-based; details: ls174t
[9] = system: OVCAR-3; experiment: Cellular uptake in human OVCAR3 cells at 35.1 +/- 0.3 kBq/mL after 3 hrs by gamma counting; type: ADME, cell-based; details: ovcar-3, 3 h; procedure, shortened: as §1
[10] = Cellular uptake in human LS 174T cells at 35.1 +/- 0.3 kBq/mL after 3 hrs by gamma counting; type: ADME, cell-based; details: ls174t; procedure, shortened: as §1
[11] = system: OVCAR-3; experiment: Cellular uptake in human OVCAR3 cells at 35.1 +/- 0.3 kBq/mL after 6 hrs by gamma counting; type: ADME, cell-based; details: ovcar-3, 6 h
Procedure, shortened: (§3)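 Time-course uptake in LS 174T or OVCAR-3 cells at 35.1±0.3 kBq/mL, continued to 6 h; cell-associated 125I counted; mean and std dev, n = 3 per time.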

[12] = Cellular uptake in human LS 174T cells at 35.1 +/- 0.3 kBq/mL after 6 hrs by gamma counting; type: ADME, cell-based; details: ls174t; procedure, shortened: as §3
[13] = system: OVCAR-3; experiment: Cellular uptake in human OVCAR3 cells at 46.9 +/- 1.1 kBq/mL up to 90 mins by gamma counting; type: ADME, cell-based; details: ovcar-3, 1.5 h; procedure, shortened: as §1
[14] = Cellular uptake in human LS 174T cells at 46.9 +/- 1.1 kBq/mL up to 90 mins by gamma counting; type: ADME, cell-based; details: ls174t, 1.5 h; procedure, shortened: as §1
[15] = Cellular uptake in human U87MG cells by gamma counting; type: ADME, cell-based; details: u-87mg atcc
[16] = system: OVCAR-3; experiment: Cellular uptake in human OVCAR3 cells after 3 hrs by gamma counting; type: ADME, cell-based; details: ovcar-3, 3 h
Procedure, shortened: (§4)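 Concentration-dependent uptake: LS 174T or OVCAR-3 cells exposed to increasing concentrations of 125I-labelled diastereomers for 3 h; 131IUdR added to the medium as internal standard of proliferation; saturable uptake fitted to give Bmax as molecules/cell.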

[17] = Cytotoxicity against human LS 174T cells assessed as colony formation at 114.5 kBq/mL incubated for 4 hrs measured after 21 days by clonogenic assay; type: functional, LS174T
Procedure, shortened: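 LS 174T cells exposed 4 h to 114.5 kBq/mL 125I agent, cultured 24 h in nonradioactive medium, then harvested and plated; colonies counted after 21 days; surviving fraction = treated colonies / untreated control colonies.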

[18] = system: OVCAR-3; experiment: Cellular uptake in human OVCAR3 cells at 46.9 +/- 1.1 kBq/mL after 90 mins by gamma counting; type: ADME, cell-based; details: ovcar-3, 1.5 h; procedure, shortened: as §1
[19] = Cellular uptake in human LS 174T cells at 46.9 +/- 1.1 kBq/mL after 90 mins by gamma counting; type: ADME, cell-based; details: ls174t, 1.5 h; procedure, shortened: as §1
[20] = Cellular uptake in human LS 174T cells after 3 hrs by gamma counting; type: ADME, cell-based; details: ls174t; procedure, shortened: as §4
[21] = Cellular uptake in human OVCAR3 cell cytoplasm assessed as per 10^3 cells after 1 hr by gamma counting; type: ADME, cell-based; details: ovcar-3, 1 h, 1 h
Procedure, shortened: (§5)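 OVCAR-3 cells incubated 1 h with 55.5 (0.04) kBq/mL 125I-labelled agent (diastereomer mixtures or resolved slow isomers); fractionated either immediately or after 24 h further growth in fresh nonradioactive medium; 125I in cytoplasm and nucleus counted as cpm/10^3 cells with std dev.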

[22] = Cellular uptake in human OVCAR3 cell cytoplasm assessed as per 10^3 cells after 24 hrs by gamma counting; type: ADME, cell-based; details: ovcar-3, 24 h, 24 h; procedure, shortened: as §5
[23] = Cellular uptake in human OVCAR3 cell nucleus assessed as per 10^3 cells after 1 hr by gamma counting; type: ADME, cell-based; details: ovcar-3, 1 h, 1 h; procedure, shortened: as §5
[24] = Cellular uptake in human OVCAR3 cell nucleus assessed as per 10^3 cells after 24 hrs by gamma counting; type: ADME, cell-based; details: ovcar-3, 24 h, 24 h; procedure, shortened: as §5
[25] = Cellular uptake in human LS 174T cells at 17.5 +/- 0.3 kBq/mL after 3 hrs by gamma counting; type: ADME, cell-based; details: ls174t; procedure, shortened: as §1
[26] = biological target: Cholinesterase (Homo sapiens, UniProt P06276); experiment: Inhibition of human BChE after 24 hrs by microplate reader method
Sequence of Cholinesterase (P06276 whole entry): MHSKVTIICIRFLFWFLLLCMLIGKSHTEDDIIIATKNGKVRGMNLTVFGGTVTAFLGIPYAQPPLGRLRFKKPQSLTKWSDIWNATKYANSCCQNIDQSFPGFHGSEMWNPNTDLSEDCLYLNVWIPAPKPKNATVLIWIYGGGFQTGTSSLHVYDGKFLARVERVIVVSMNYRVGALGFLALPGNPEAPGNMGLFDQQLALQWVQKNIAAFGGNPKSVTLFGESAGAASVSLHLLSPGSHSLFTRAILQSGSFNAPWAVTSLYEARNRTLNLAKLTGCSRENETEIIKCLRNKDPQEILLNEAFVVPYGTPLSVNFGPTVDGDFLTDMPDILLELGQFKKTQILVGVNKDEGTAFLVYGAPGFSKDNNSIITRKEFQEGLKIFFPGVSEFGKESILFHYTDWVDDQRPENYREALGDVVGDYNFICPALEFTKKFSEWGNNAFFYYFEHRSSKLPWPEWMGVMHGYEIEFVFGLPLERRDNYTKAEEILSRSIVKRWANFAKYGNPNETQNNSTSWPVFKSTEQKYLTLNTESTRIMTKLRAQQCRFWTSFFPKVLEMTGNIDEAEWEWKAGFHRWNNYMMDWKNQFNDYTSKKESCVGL

CC(C)(C)c1cc(C(C)(C)C)c2c(c1F)COP(=O)(OC[C@H]1O[C@@H](n3cc([125I])c(=O)[nH]c3=O)C[C@@H]1O)O2 (some centres not stated)
Drug uptake [1]: Active | Drug uptake [2]: Active

CC(C)(C)c1cc(C(C)(C)C)c2c(c1F)COP(=O)(OC[C@H]1O[C@@H](n3cc([125I])c(=O)[nH]c3=O)C[C@@H]1F)O2 (stereo in doubt; form 1)
K [3]: 3.01 ×10⁻⁴ /min | t1/2 [4]: 38.5 h | Drug uptake [5]: Active | Drug uptake [6]: Active | Drug uptake [7]: Active

Cc1cccc2c1OP(=O)(OC[C@H]1O[C@@H](n3cc([125I])c(=O)[nH]c3=O)C[C@@H]1O)OC2 (stereo in doubt; form 1)
K [3]: 5.44 ×10⁻⁴ /min | t1/2 [4]: 21.2 h | Drug uptake [8]: Active | Drug uptake [9]: Active | Drug uptake [10]: Active | Drug uptake [11]: Active | Drug uptake [12]: Active

O=c1[nH]c(=O)n([C@H]2C[C@H](O)[C@@H](COP3(=O)OCc4ccccc4O3)O2)cc1[125I] (stereo in doubt; form 1)
K [3]: 2.25 ×10⁻³ /min | t1/2 [4]: 5.1 h | Drug uptake [13]: Active | Drug uptake [14]: Active | Drug uptake [15]: Dose-dependent effect | Drug uptake [16]: Dose-dependent effect | Activity [17]: 60% | Drug uptake [18]: Active | Drug uptake [19]: Active | Drug uptake [20]: Dose-dependent effect

CC(C)(C)c1cc(C(C)(C)C)c2c(c1F)COP(=O)(OC[C@H]1O[C@@H](n3cc([125I])c(=O)[nH]c3=O)C[C@@H]1O)O2 (stereo in doubt)
Drug uptake [21]: 87.3 cpm | Drug uptake [22]: 2.8 cpm | Drug uptake [23]: 7.8 cpm | Drug uptake [24]: 91.6 cpm | Drug uptake [25]: Active

CC(C)(C)c1cc(C(C)(C)C)c2c(c1F)COP(=O)(O[C@H]1C[C@H](n3cc(I)c(=O)[nH]c3=O)O[C@@H]1CO)O2 (stereo in doubt; form 2)
K [3]: 6.67 ×10⁻⁴ /min | t1/2 [4]: 17.3 h | IC50 [26]: > 3 mM
